Reference: ChEMBL document CHEMBL1800059, “Spiroindane based amides as potent and selective MC4R agonists for the treatment of obesity” (Bioorg Med Chem Lett, 2010)

Tests used:
Melanocortin receptor 4 [1] = biological target: T1, Melanocortin receptor 4 (Homo sapiens, UniProt P32245); assay: Displacement of [125I]-NDP-R-MSH from human MC4R expressed in CHO cells after 1.5 hrs by scintillation counting; format: cell-based
Summary of the method: (§1)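 Each value is the mean of at least three repeat measurements. Functional read-outs give EC50 with % maximal activation.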

Melanocortin receptor 4 [2] = biological target: T1, Melanocortin receptor 4; assay: Agonist activity at human MC4R expressed in CHO cells assessed as increase of alpha-MSH-stimulated cAMP release pretreated for 10 mins before alpha-MSH challenge measured after 40 mins; format: functional, cell-based; summary of the method: as §1
[3] = Agonist activity at human MC1bR expressed in CHO cells assessed as increase of alpha-MSH-stimulated cAMP release pretreated for 10 mins before alpha-MSH challenge measured after 40 mins relative to alpha-MSH; format: functional; summary of the method: as §1
Melanocortin receptor 4 [4] = biological target: T1, Melanocortin receptor 4; assay: Agonist activity at human MC4R expressed in CHO cells assessed as increase of alpha-MSH-stimulated cAMP release pretreated for 10 mins before alpha-MSH challenge measured after 40 mins relative to alpha-MSH; format: functional, cell-based; summary of the method: as §1
[5] = Agonist activity at human MC1bR expressed in CHO cells assessed as increase of alpha-MSH-stimulated cAMP release pretreated for 10 mins before alpha-MSH challenge measured after 40 mins; format: functional, cell-based; summary of the method: as §1
Rattus norvegicus = assay: Dose-normalized AUC in Sprague-Dawley rat at 1 mg/kg, iv and 4 mg/kg, po; format: ADME, organism-based; conditions: in vivo
[6] = Half life in Sprague-Dawley rat at 1 mg/kg, iv and 4 mg/kg, po; format: ADME, organism-based; conditions: in vivo
[7] = Volume of distribution at steady state in Sprague-Dawley rat at 1 mg/kg, iv and 4 mg/kg, po; format: ADME, organism-based; conditions: in vivo, read-out: Vdss
[8] = Oral bioavailability in Sprague-Dawley rat at 4 mg/kg; format: ADME, organism-based; conditions: in vivo
[9] = Clearance in Sprague-Dawley rat at 1 mg/kg, iv and 4 mg/kg, po; format: ADME, organism-based; conditions: in vivo

T1 sequence (P32245 whole entry): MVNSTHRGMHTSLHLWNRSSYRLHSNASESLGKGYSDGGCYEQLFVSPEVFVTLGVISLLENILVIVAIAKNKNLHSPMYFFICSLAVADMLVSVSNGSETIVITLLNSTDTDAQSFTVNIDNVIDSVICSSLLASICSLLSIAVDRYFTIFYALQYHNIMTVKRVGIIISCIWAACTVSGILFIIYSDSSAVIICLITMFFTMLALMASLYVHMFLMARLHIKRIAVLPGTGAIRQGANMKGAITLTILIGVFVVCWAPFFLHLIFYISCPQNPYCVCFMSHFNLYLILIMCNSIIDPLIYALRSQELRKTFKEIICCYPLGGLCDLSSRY

IC50 (Melanocortin receptor 4 [1]) [nM] | EC50 (Melanocortin receptor 4 [2]) [nM] | Activity (Melanocortin receptor 4 [4]) [%] | EC50 [5] [nM] | AUC/dose (Rattus norvegicus) [µM·h/mg/kg] | half-life [6] [h] | Vd [7] [L/kg] | bioavailability [8] [%] | clearance [9] [mL/min/kg] | SMILES | Activity [3] [%]
53 | 32 | 96 | 1420 |  |  |  |  |  | CCNC(=O)C(C)(C)[C@@H]1CC2(CCN(C(=O)[C@@H]3CN(C(C)(C)C)C[C@H]3c3ccc(F)cc3F)CC2)c2cc(Cl)c(C)cc21 | 26
2.6 | 1.7 | 81 | 168 |  |  |  |  |  | CCN(CC)C(=O)C(C)(C)[C@H]1CC2(CCN(C(=O)[C@@H]3CN(C(C)(C)C)C[C@H]3c3ccc(F)cc3F)CC2)c2cc(Cl)c(C)cc21 | 67
1.8 | 1 | 73 | 223 |  |  |  |  |  | Cc1cc2c(cc1Cl)C1(CCN(C(=O)[C@@H]3CN(C(C)(C)C)C[C@H]3c3ccc(F)cc3F)CC1)C[C@@H]2C(C)(C)C(=O)N1CCCC1 | 60
2 | 3.8 | 96 | 285 |  |  |  |  |  | Cc1cc2c(cc1Cl)C1(CCN(C(=O)[C@@H]3CN(C(C)(C)C)C[C@H]3c3ccc(F)cc3F)CC1)C[C@@H]2C(C)(C)C(=O)N1CCC(F)(F)C1 | 54
1.8 | 4.3 | 78 | 430 | 0.35 | 7.3 | 8.88 | 29 | 21.8 | Cc1cc2c(cc1Cl)C1(CCN(C(=O)[C@@H]3CN(C(C)(C)C)C[C@H]3c3ccc(F)cc3F)CC1)C[C@@H]2C(C)(C)C(=O)N1CC(F)(F)C1 | 46
12 | 42 | 79 | 935 |  |  |  |  |  | Cc1cc2c(cc1Cl)C1(CCN(C(=O)[C@@H]3CN(C(C)(C)C)C[C@H]3c3ccc(F)cc3F)CC1)C[C@@H]2C(C)(C)C(=O)NCc1ccccc1 | 29
5.4 | 4.2 | 89 | 838 |  |  |  |  |  | Cc1cc2c(cc1Cl)C1(CCN(C(=O)[C@@H]3CN(C(C)(C)C)C[C@H]3c3ccc(F)cc3F)CC1)C[C@@H]2C(C)(C)C(=O)NCC(F)(F)F | 30
3.1 | 1.4 | 100 | 295 |  |  |  |  |  | CCNC(=O)C(C)(C)[C@H]1CC2(CCN(C(=O)[C@@H]3CN(C(C)(C)C)C[C@H]3c3ccc(F)cc3F)CC2)c2cc(Cl)c(C)cc21 | 50
12 | 9.9 | 76 | 1030 |  |  |  |  |  | Cc1cc2c(cc1Cl)C1(CCN(C(=O)[C@@H]3CN(C(C)(C)C)C[C@H]3c3ccc(F)cc3F)CC1)C[C@@H]2C(C)(C)C(=O)NC(C)(C)C | 47
5.9 | 2.9 | 92 | 435 |  |  |  |  |  | Cc1cc2c(cc1Cl)C1(CCN(C(=O)[C@@H]3CN(C(C)(C)C)C[C@H]3c3ccc(F)cc3F)CC1)C[C@@H]2C(C)(C)C(=O)NC(C)C | 45
2.3 | 1.2 | 112 | 102 |  |  |  |  |  | CO[C@H]1CCN(C(=O)C(C)(C)[C@H]2CC3(CCN(C(=O)[C@@H]4CN(C(C)(C)C)C[C@H]4c4ccc(F)cc4F)CC3)c3cc(Cl)c(C)cc32)C1 | 71
93 | 307 | 78 |  |  |  |  |  |  | Cc1cc2c(cc1Cl)C1(CCN(C(=O)[C@@H]3CN(C(C)(C)C)C[C@H]3c3ccc(F)cc3F)CC1)C[C@H]2C(C)(C)C(=O)NCC(F)(F)F | 5
47 | 12 | 86 | 1380 |  |  |  |  |  | CNC(=O)C(C)(C)[C@@H]1CC2(CCN(C(=O)[C@@H]3CN(C(C)(C)C)C[C@H]3c3ccc(F)cc3F)CC2)c2cc(Cl)c(C)cc21 | 38
1.4 | 0.69 | 111 | 103 |  |  |  |  |  | CO[C@@H]1CCN(C(=O)C(C)(C)[C@H]2CC3(CCN(C(=O)[C@@H]4CN(C(C)(C)C)C[C@H]4c4ccc(F)cc4F)CC3)c3cc(Cl)c(C)cc32)C1 | 67
1.4 | 0.98 | 106 | 203 |  |  |  |  |  | Cc1cc2c(cc1Cl)C1(CCN(C(=O)[C@@H]3CN(C(C)(C)C)C[C@H]3c3ccc(F)cc3F)CC1)C[C@@H]2C(C)(C)C(=O)N1CC[C@H](F)C1 | 68
3.9 | 1.9 | 89 | 218 |  |  |  |  |  | Cc1cc2c(cc1Cl)C1(CCN(C(=O)[C@@H]3CN(C(C)(C)C)C[C@H]3c3ccc(F)cc3F)CC1)C[C@@H]2C(C)(C)C(=O)NC(C)(C)CO | 53
2.6 | 1.3 | 100 | 83 |  |  |  |  |  | Cc1cc2c(cc1Cl)C1(CCN(C(=O)[C@@H]3CN(C(C)(C)C)C[C@H]3c3ccc(F)cc3F)CC1)C[C@@H]2C(C)(C)C(=O)NCCO | 56

IC50 (Melanocortin receptor 4 [1]) [nM] | EC50 (Melanocortin receptor 4 [2]) [nM] | Activity (Melanocortin receptor 4 [4]) [%] | EC50 [5] [nM] | AUC/dose (Rattus norvegicus) [µM·h/mg/kg] | half-life [6] [h] | Vd [7] [L/kg] | bioavailability [8] [%] | clearance [9] [mL/min/kg] | SMILES | Activity [3] [%]
55 | 28 | 95 | 1120 |  |  |  |  |  | Cc1cc2c(cc1Cl)C1(CCN(C(=O)[C@@H]3CN(C(C)(C)C)C[C@H]3c3ccc(F)cc3F)CC1)C[C@H]2C(C)(C)C(=O)NC1CC1 | 20
2.1 | 1.6 | 103 | 355 |  |  |  |  |  | CCN(C)C(=O)C(C)(C)[C@H]1CC2(CCN(C(=O)[C@@H]3CN(C(C)(C)C)C[C@H]3c3ccc(F)cc3F)CC2)c2cc(Cl)c(C)cc21 | 69
0.53 | 0.25 | 98 | 33 |  |  |  |  |  | Cc1cc2c(cc1Cl)C1(CCN(C(=O)[C@@H]3CN(C(C)(C)C)C[C@H]3c3ccc(F)cc3F)CC1)C[C@@H]2C(C)(C)C(=O)N1CC[C@@H](O)C1 | 71
1.6 | 1.1 | 87 | 122 |  |  |  |  |  | Cc1cc2c(cc1Cl)C1(CCN(C(=O)[C@@H]3CN(C(C)(C)C)C[C@H]3c3ccc(F)cc3F)CC1)C[C@@H]2C(C)(C)C(=O)N1CC[C@@H](F)C1 | 69
2.2 | 0.8 | 95 | 243 |  |  |  |  |  | Cc1cc2c(cc1Cl)C1(CCN(C(=O)[C@@H]3CN(C(C)(C)C)C[C@H]3c3ccc(F)cc3F)CC1)C[C@@H]2C(C)(C)C(=O)NC1CC1 | 50
2.6 | 1.1 | 84 | 260 |  |  |  |  |  | Cc1cc2c(cc1Cl)C1(CCN(C(=O)[C@@H]3CN(C(C)(C)C)C[C@H]3c3ccc(F)cc3F)CC1)C[C@@H]2C(C)(C)C(=O)NCCF | 48
0.85 | 0.38 | 94 | 84 |  |  |  |  |  | Cc1cc2c(cc1Cl)C1(CCN(C(=O)[C@@H]3CN(C(C)(C)C)C[C@H]3c3ccc(F)cc3F)CC1)C[C@@H]2C(C)(C)C(=O)N1CCOCC1 | 66
6.6 | 27 | 92 | 2050 |  |  |  |  |  | Cc1cc2c(cc1Cl)C1(CCN(C(=O)[C@@H]3CN(C(C)(C)C)C[C@H]3c3ccc(F)cc3F)CC1)C[C@@H]2C(C)(C)C(=O)NCC(C)C | 45
0.89 | 0.37 | 88 | 29 |  |  |  |  |  | Cc1cc2c(cc1Cl)C1(CCN(C(=O)[C@@H]3CN(C(C)(C)C)C[C@H]3c3ccc(F)cc3F)CC1)C[C@@H]2C(C)(C)C(=O)N1CC[C@H](O)C1 | 93
1.6 | 0.76 | 96 | 69 |  |  |  |  |  | Cc1cc2c(cc1Cl)C1(CCN(C(=O)[C@@H]3CN(C(C)(C)C)C[C@H]3c3ccc(F)cc3F)CC1)C[C@@H]2C(C)(C)C(=O)N1C[C@@H]2C[C@H]1CO2 | 72
1.1 | 0.59 | 88 | 238 |  |  |  |  |  | Cc1cc2c(cc1Cl)C1(CCN(C(=O)[C@@H]3CN(C(C)(C)C)C[C@H]3c3ccc(F)cc3F)CC1)C[C@@H]2C(C)(C)C(=O)N1CCC1 | 72
2.5 | 4.3 | 83 | 270 |  |  |  |  |  | CC(=O)N(C)C(C)(C)[C@H]1CC2(CCN(C(=O)[C@@H]3CN(C(C)(C)C)C[C@H]3c3ccc(F)cc3F)CC2)c2cc(Cl)c(C)cc21 | 41
2.5 | 2.3 | 92 | 260 |  |  |  |  |  | Cc1cc2c(cc1Cl)C1(CCN(C(=O)[C@@H]3CN(C(C)(C)C)C[C@H]3c3ccc(F)cc3F)CC1)C[C@@H]2C(C)(C)C(=O)NC1CCOCC1 | 74
4.5 | 3.3 | 90 | 260 |  |  |  |  |  | CC(=O)NC(C)(C)[C@H]1CC2(CCN(C(=O)[C@@H]3CN(C(C)(C)C)C[C@H]3c3ccc(F)cc3F)CC2)c2cc(Cl)c(C)cc21 | 43
2.6 | 0.91 | 94 | 323 |  |  |  |  |  | CNC(=O)C(C)(C)[C@H]1CC2(CCN(C(=O)[C@@H]3CN(C(C)(C)C)C[C@H]3c3ccc(F)cc3F)CC2)c2cc(Cl)c(C)cc21 | 60
59 | 53 | 80 | 5000 |  |  |  |  |  | Cc1cc2c(cc1Cl)C1(CCN(C(=O)[C@@H]3CN(C(C)(C)C)C[C@H]3c3ccc(F)cc3F)CC1)C[C@H]2C(C)(C)C(=O)N(C)C | 17
